From ChEMBL document CHEMBL2321793, “Discovery of a novel broad-spectrum antifungal agent derived from albaconazole” (ACS Med Chem Lett, 2013)
Converted amounts (≈) assume the structure as drawn.

How the values were obtained:
[1] = tested on: Aspergillus fumigatus; assay: Antifungal activity against Aspergillus fumigatus ASFU7 after 48 hrs by M38 method; assay type: functional; conditions: ASFU7, 48 h
[2] = tested on: Candida parapsilosis; assay: Antifungal activity against acquired-resistant Candida parapsilosis CAPA2 after 24 hrs by spectrofluorometric analysis; assay type: functional; conditions: Lodderomyces parapsilosis, CAPA2, 24 h
[3] = tested on: Candida parapsilosis; assay: Antifungal activity against acquired-resistant Candida parapsilosis CAPA1 after 24 hrs by spectrofluorometric analysis; assay type: functional; conditions: Lodderomyces parapsilosis, CAPA1, 24 h
[4] = tested on: Nakaseomyces glabratus; assay: Antifungal activity against Candida glabrata CAGL2 after 24 hrs by spectrofluorometric analysis; assay type: functional; conditions: CAGL2, 24 h
[5] = tested on: Pichia kudriavzevii; assay: Antifungal activity against Candida krusei CAKR8 after 24 hrs by spectrofluorometric analysis; assay type: functional; conditions: CAKR8, 24 h
[6] = tested on: Pichia kudriavzevii; assay: Antifungal activity against Candida krusei CAKR7 after 24 hrs by spectrofluorometric analysis; assay type: functional; conditions: CAKR7, 24 h
[7] = tested on: Candida albicans; assay: Antifungal activity against fluconazole-resistant Candida albicans DSY292 after 24 hrs by spectrofluorometric analysis; assay type: functional; conditions: DSY292, 24 h
[8] = tested on: Candida albicans; assay: Antifungal activity against fluconazole-susceptible Candida albicans CAAL97 after 24 hrs by spectrofluorometric analysis; assay type: functional; conditions: CAAL97, 24 h
[9] = tested on: Candida albicans; assay: Antifungal activity against fluconazole-susceptible Candida albicans CAAL93 after 24 hrs by spectrofluorometric analysis; assay type: functional; conditions: CAAL93, 24 h
[10] = tested on: Candida albicans; assay: Antifungal activity against fluconazole-resistant Candida albicans DSY735 after 24 hrs by spectrofluorometric analysis; assay type: functional; conditions: DSY735, 24 h
[11] = tested on: Candida albicans; assay: Antifungal activity against fluconazole-susceptible Candida albicans CAAL93 infected in Swiss mouse assessed as host survival at 15 mg/kg, po qd for 5 days measured after 13 days; assay type: functional
Procedure, shortened: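 Transiently neutropenic Swiss mice were infected intravenously with C. albicans CAAL93 blastoconidia. Oral dosing began 1 h post-infection at 15 mg/kg body weight, in 5% DMSO, once daily for 5 consecutive days. Controls received 100 μL 0.9% saline with 5% DMSO. The read-out was survival rate on day 13 after infection, compared by log-rank test.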

[12] = molecular target: T1, Lanosterol 14-alpha demethylase (Candida albicans (strain SC5314 / ATCC MYA-2876) (Yeast), UniProt P10613); assay: Inhibition of CYP51 in fluconazole-susceptible Candida albicans CAAL93 assessed as ergosterol level after 2 hrs
T1 sequence (P10613 whole entry): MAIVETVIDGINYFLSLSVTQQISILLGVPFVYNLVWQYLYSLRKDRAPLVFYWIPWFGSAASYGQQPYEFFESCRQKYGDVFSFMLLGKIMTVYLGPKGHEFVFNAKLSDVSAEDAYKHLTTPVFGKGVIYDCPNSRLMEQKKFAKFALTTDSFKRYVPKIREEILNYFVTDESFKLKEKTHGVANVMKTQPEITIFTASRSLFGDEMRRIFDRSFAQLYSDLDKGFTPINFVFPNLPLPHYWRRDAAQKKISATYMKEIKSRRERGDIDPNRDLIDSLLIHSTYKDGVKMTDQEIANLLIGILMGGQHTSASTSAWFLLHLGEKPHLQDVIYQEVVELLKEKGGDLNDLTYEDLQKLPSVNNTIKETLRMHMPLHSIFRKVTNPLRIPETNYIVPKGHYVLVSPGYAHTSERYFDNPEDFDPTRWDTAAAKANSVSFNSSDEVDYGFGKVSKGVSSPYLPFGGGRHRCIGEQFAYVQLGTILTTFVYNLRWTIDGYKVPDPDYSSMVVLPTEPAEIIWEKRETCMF

[13] = molecular target: T1, Lanosterol 14-alpha demethylase; assay: Inhibition of CYP51 in fluconazole-susceptible Candida albicans CAAL93 assessed as ergosterol level at 22 ng/mL after 2 hrs; design: scale not given: the % may be the effect or the level left
[14] = molecular target: T1, Lanosterol 14-alpha demethylase; assay: Inhibition of CYP51 in fluconazole-susceptible Candida albicans CAAL93 assessed as ergosterol level at 4.5 ng/mL after 2 hrs; design: scale not given: the % may be the effect or the level left
[15] = molecular target: T1, Lanosterol 14-alpha demethylase; assay: Inhibition of CYP51 in fluconazole-susceptible Candida albicans CAAL93 assessed as 14-methyl-3,6-diol level at 22 ng/mL after 2 hrs; design: scale not given: the % may be the effect or the level left
[16] = molecular target: T1, Lanosterol 14-alpha demethylase; assay: Inhibition of CYP51 in fluconazole-susceptible Candida albicans CAAL93 assessed as 14-methylepisterol level at 22 ng/mL after 2 hrs; design: scale not given: the % may be the effect or the level left
[17] = molecular target: T1, Lanosterol 14-alpha demethylase; assay: Inhibition of CYP51 in fluconazole-susceptible Candida albicans CAAL93 assessed as 14-methylepisterol level at 4.5 ng/mL after 2 hrs; design: scale not given: the % may be the effect or the level left
[18] = molecular target: T1, Lanosterol 14-alpha demethylase; assay: Inhibition of CYP51 in fluconazole-susceptible Candida albicans CAAL93 assessed as 14-methyfecosterol level at 22 ng/mL after 2 hrs; design: scale not given: the % may be the effect or the level left
[19] = molecular target: T1, Lanosterol 14-alpha demethylase; assay: Inhibition of CYP51 in fluconazole-susceptible Candida albicans CAAL93 assessed as 14-methyfecosterol level at 4.5 ng/mL after 2 hrs; design: scale not given: the % may be the effect or the level left
[20] = molecular target: T1, Lanosterol 14-alpha demethylase; assay: Inhibition of CYP51 in fluconazole-susceptible Candida albicans CAAL93 assessed as episterol level at 4.5 ng/mL after 2 hrs; design: scale not given: the % may be the effect or the level left
[21] = molecular target: T1, Lanosterol 14-alpha demethylase; assay: Inhibition of CYP51 in fluconazole-susceptible Candida albicans CAAL93 assessed as zymosterol level at 4.5 ng/mL after 2 hrs; design: scale not given: the % may be the effect or the level left
[22] = molecular target: T1, Lanosterol 14-alpha demethylase; assay: Inhibition of CYP51 in fluconazole-susceptible Candida albicans CAAL93 assessed as eburicol level at 22 ng/mL after 2 hrs; design: scale not given: the % may be the effect or the level left
[23] = molecular target: T1, Lanosterol 14-alpha demethylase; assay: Inhibition of CYP51 in fluconazole-susceptible Candida albicans CAAL93 assessed as eburicol level at 4.5 ng/mL after 2 hrs; design: scale not given: the % may be the effect or the level left
[24] = molecular target: T1, Lanosterol 14-alpha demethylase; assay: Inhibition of CYP51 in fluconazole-susceptible Candida albicans CAAL93 assessed as lanosterol level at 22 ng/mL after 2 hrs; design: scale not given: the % may be the effect or the level left
[25] = molecular target: T1, Lanosterol 14-alpha demethylase; assay: Inhibition of CYP51 in fluconazole-susceptible Candida albicans CAAL93 assessed as lanosterol level at 4.5 ng/mL after 2 hrs; design: scale not given: the % may be the effect or the level left
[26] = Antifungal activity against Rhizomucor pusillus RHPU1 after 48 hrs by broth microdilution test; assay type: functional
[27] = Antifungal activity against Scedosporium sp. SCSP1 after 48 hrs by broth microdilution test; assay type: functional
[28] = tested on: Aspergillus fumigatus; assay: Antifungal activity against Aspergillus fumigatus ASFU23 after 48 hrs by M38 method; assay type: functional; conditions: ASFU23, 48 h
[29] = tested on: Aspergillus fumigatus; assay: Antifungal activity against Aspergillus fumigatus ASFU19 after 48 hrs by M38 method; assay type: functional; conditions: ASFU19, 48 h
[30] = tested on: Aspergillus fumigatus; assay: Antifungal activity against Aspergillus fumigatus ASFU20 after 48 hrs by M38 method; assay type: functional; conditions: ASFU20, 48 h
[31] = tested on: Aspergillus fumigatus; assay: Antifungal activity against Aspergillus fumigatus ASFU17 after 48 hrs by M38 method; assay type: functional; conditions: ASFU17, 48 h
[32] = tested on: Aspergillus fumigatus; assay: Antifungal activity against Aspergillus fumigatus ASFU13 after 48 hrs by M38 method; assay type: functional; conditions: ASFU13, 48 h
[33] = tested on: Rhizomucor miehei; assay: Antifungal activity against Rhizomucor miehei RHMI1 after 48 hrs by broth microdilution test

Structure (SMILES)	MIC [1] [µg/mL]	MIC [2] [µg/mL]	MIC [3] [µg/mL]	MIC [4] [µg/mL]	MIC [5] [µg/mL]	MIC [6] [µg/mL]	MIC [7] [µg/mL]	MIC [8] [µg/mL]	MIC [9] [µg/mL]	MIC [10] [µg/mL]	MIC [26] [µg/mL]	MIC [27] [µg/mL]	MIC [28] [µg/mL]	MIC [29] [µg/mL]	MIC [30] [µg/mL]	MIC [31] [µg/mL]	MIC [32] [µg/mL]	MIC [33] [µg/mL]	other results
C[C@@H](n1cnc2ccc3ncsc3c2c1=O)[C@](O)(Cn1cncn1)c1ccc(F)cc1F	> 43	< 0.001	0.006 (≈ 0.0132 µM)	0.095 (≈ 0.209 µM)	2.5 (≈ 5.5 µM)	5 (≈ 11 µM)	5 (≈ 11 µM)	< 0.001	0.003 (≈ 0.0066 µM)	1.43 (≈ 3.15 µM)									
C[C@@H](n1cnc2cc3scnc3cc2c1=O)[C@](O)(Cn1cncn1)c1ccc(F)cc1F	0.28 (≈ 0.616 µM)	0.127 (≈ 0.279 µM)	0.013 (≈ 0.0286 µM)	0.068 (≈ 0.15 µM)	< 0.005	0.182 (≈ 0.4 µM)	0.94 (≈ 2.07 µM)	< 0.001	0.011 (≈ 0.0242 µM)	0.118 (≈ 0.26 µM)	1 (≈ 2.2 µM)	1 (≈ 2.2 µM)	0.27 (≈ 0.594 µM)	2.1 (≈ 4.62 µM)	4.5 (≈ 9.9 µM)	2.2 (≈ 4.84 µM)	3.1 (≈ 6.82 µM)	2 (≈ 4.4 µM)	survival at 15 mg/kg [11]: 75%; inhibition (INH) [12]: Dose-dependent effect; Activity [13]: 5.4%; Activity [14]: 51.1%; Activity [15]: 5.4%; Activity [16]: 15.7%; Activity [17]: 5.9%; Activity [18]: 11.4%; Activity [19]: 3.8%; Activity [20]: 2.9%; Activity [21]: 2%; Activity [22]: 20.4%; Activity [23]: 4.4%; Activity [24]: 41.6%; Activity [25]: 29.9%
C[C@@H](n1cnc2cc(Cl)ccc2c1=O)[C@](O)(Cn1cncn1)c1ccc(F)cc1F [ALBACONAZOLE]	0.23 (≈ 0.533 µM)	0.011 (≈ 0.0255 µM)	0.018 (≈ 0.0417 µM)	0.065 (≈ 0.151 µM)	0.005 (≈ 0.0116 µM)	0.022 (≈ 0.0509 µM)	< 0.043	< 0.001	0.003 (≈ 0.00695 µM)	0.063 (≈ 0.146 µM)	0.5 (≈ 1.16 µM)	0.5 (≈ 1.16 µM)	0.22 (≈ 0.509 µM)	2 (≈ 4.63 µM)	1.2 (≈ 2.78 µM)	2.1 (≈ 4.86 µM)	1.1 (≈ 2.55 µM)	1 (≈ 2.32 µM)	
OC(Cn1cncn1)(Cn1cncn1)c1ccc(F)cc1F [FLUCONAZOLE]		> 30	> 30	7.7 (≈ 25.1 µM)	12.9 (≈ 42.1 µM)	> 30	21 (≈ 68.6 µM)	0.018 (≈ 0.0588 µM)	0.062 (≈ 0.202 µM)	11 (≈ 35.9 µM)									
CCC(C)n1ncn(-c2ccc(N3CCN(c4ccc(OCC5COC(Cn6cncn6)(c6ccc(Cl)cc6Cl)O5)cc4)CC3)cc2)c1=O (centres undefined) [ITRACONAZOLE]	0.42 (≈ 0.595 µM)												> 71	> 71	> 71	> 71	> 71		
C[C@@H](c1ncncc1F)[C@](O)(Cn1cncn1)c1ccc(F)cc1F [VORICONAZOLE]	0.15 (≈ 0.429 µM)	0.905 (≈ 2.59 µM)	0.925 (≈ 2.65 µM)	0.061 (≈ 0.175 µM)	< 0.003	0.549 (≈ 1.57 µM)	1.1 (≈ 3.15 µM)	< 0.003	0.005 (≈ 0.0143 µM)	0.101 (≈ 0.289 µM)	2 (≈ 5.73 µM)	0.125 (≈ 0.358 µM)	0.18 (≈ 0.515 µM)	3 (≈ 8.59 µM)	< 0.35	0.25 (≈ 0.716 µM)	< 0.35	8 (≈ 22.9 µM)	
